Measured values collected from several papers.
RPS6KA4: Ribosomal protein S6 kinase alpha-4 (RPS6KA4, Homo sapiens, UniProt O75676)
RPS6KA4 N-terminal kinase domain: Ribosomal protein S6 kinase alpha-4, N-terminal kinase domain (RPS6KA4, Homo sapiens, UniProt O75676)
RPS6KA4 C-terminal kinase domain: Ribosomal protein S6 kinase alpha-4, C-terminal kinase domain (RPS6KA4, Homo sapiens, UniProt O75676)

COc1cc2ncnc(Nc3ccc(Oc4ccccc4)c(C)c3C)c2cc1OC
inhibition (RPS6KA4; enzyme activity; inhibitor; 1 µM): -5%

CN(c1nccc(-c2cnn3ncccc23)n1)C1CC1
remaining binding (RPS6KA4 N-terminal kinase domain; binding; competition with immobilised ligand; 1 µM): 100%

CC(C)(O)[C@H]1CC[C@H](Nc2ccc3ncc(-c4cccc(C(F)(F)F)c4)n3n2)CC1
remaining activity (RPS6KA4; enzyme activity; inhibitor; 1 µM): 92.4%

CN(C)c1nccc(-c2cnn3ncccc23)n1
remaining binding (RPS6KA4 C-terminal kinase domain; binding; competition with immobilised ligand; 1 µM): 84%

C[C@H](NC(=O)c1cnc2n1[C@](C)(Cc1ccc(C#N)cc1)C(=O)N2c1cc(Cl)c(F)c(Cl)c1)C(=O)NC1(c2ccccn2)CC1
remaining binding (RPS6KA4 C-terminal kinase domain; cell-free assay; competition with immobilised ligand; 1 µM): 92%

N#CCCc1ccc2c(c1)-c1[nH]c3ccc([N+](=O)[O-])cc3c1CC(=O)N2
remaining signal (RPS6KA4; cell-free assay; 0.5 µM): 85.8%

CCC(=O)N[C@H]1CC[C@@H](C(=O)N(C)c2ccc(-c3nc4ccccc4o3)cc2)C1
remaining binding (RPS6KA4 N-terminal kinase domain; cell-free assay; competition with immobilised ligand; 1 µM): 100%

O=C(Nc1cnn(-c2csc(C(=O)NC3COC3)c2)c1)Nc1c(F)cccc1Cl
remaining activity (RPS6KA4; enzyme activity; inhibitor; 5 µM): 99.8%

COc1cc(Cl)c(C(=O)N[C@@H](CN[C@H]2CC[C@@H](N)CC2)Cc2ccc(C#N)cc2)cc1-c1ccc(CN[C@H](C)c2ccc(C)cc2)o1
remaining activity (RPS6KA4; enzyme activity; inhibitor; 1 µM): 77%

Cc1ccc(C(=O)Nc2ccc(CN3CCN(C)CC3)c(C(F)(F)F)c2)cc1C#Cc1cnc2cccnn12
activity vs control (RPS6KA4; enzyme activity; inhibitor; 23.5 nM): 100%

COc1cc2c(N3CCN(C(=O)Nc4ccc(OC(C)C)cc4)CC3)ncnc2cc1OCCCN1CCCCC1
remaining signal (RPS6KA4; cell-free assay; 0.5 µM): 120%

CCS(=O)(=O)c1cc2cc(C[C@](O)(CC(C)(C)c3ccc(F)cc3C(N)=O)C(F)(F)F)[nH]c2cn1
remaining binding (RPS6KA4 C-terminal kinase domain; cell-free assay; competition with immobilised ligand; 1 µM): 94%

Cc1ccc(Nc2nccc(N(C)c3ccc4c(C)n(C)nc4c3)n2)cc1S(N)(=O)=O
remaining activity (RPS6KA4; enzyme activity; inhibitor; 0.5 µM): 102%

CCN(CC)c1ccc(C2=NNC(=O)CC2C)cc1[N+](=O)[O-] (stereo not shown)
remaining activity (RPS6KA4; enzyme activity; inhibitor; 10 µM): 82%

Cc1cnc(NC2CCOCC2)nc1-n1cnc(C(=O)NC(CN)c2cc(F)cc(Cl)c2)c1 (stereo not shown)
remaining activity (RPS6KA4; enzyme activity; inhibitor; radiometric; 1 µM): 80%

Cc1cc(C)c(-n2ccn3nc(-c4cccnc4)cc23)cc1NC(=O)c1cc(C#N)cc(S(F)(F)(F)(F)F)c1
remaining binding (RPS6KA4 C-terminal kinase domain; cell-free assay; competition with immobilised ligand; 0.1 µM): 79.3%

CC(C)(C)c1nc2c(s1)c1nc(N)ncc1c1ccc(NS(=O)(=O)c3c(F)cccc3F)c(F)c12
remaining activity (RPS6KA4; enzyme activity; inhibitor; radiometric; 1 µM): 84%

CC(=O)C1=C(C)N(c2cccc(C(F)(F)F)c2)C(=O)N[C@@H]1c1ccc(C#N)nc1
remaining binding (RPS6KA4 C-terminal kinase domain; cell-free assay; competition with immobilised ligand; 1 µM): 78.8%

CC1CCCN1c1nccc(-c2cnn3ncccc23)n1 (stereo not shown)
remaining binding (RPS6KA4 N-terminal kinase domain; binding; competition with immobilised ligand; 1 µM): 99%

CNC(=O)c1cc(Oc2ccc(NC(=O)Nc3ccc(Cl)c(C(F)(F)F)c3)cc2)ccn1
remaining signal (RPS6KA4; cell-free assay; 0.5 µM): 97.7%

N[C@@H]1CCN(c2nccc(-c3cnn4ncccc34)n2)C1
remaining binding (RPS6KA4 N-terminal kinase domain; binding; competition with immobilised ligand; 1 µM): 100%

O=C(N[C@H]1CCCCC/C=C\C2C[C@@]2(C(=O)O)NC(=O)[C@@H]2C[C@@H](Oc3ccncc3)CN2C1=O)OC1CCCC1 (stereo partly shown)
remaining binding (RPS6KA4 N-terminal kinase domain; binding; competition with immobilised ligand; 1 µM): 100%

Cc1ccc(NC(=O)c2ccc(C)c(C(F)(F)F)c2)cc1C#Cc1nn(C2CCC(O)CC2)c2ncnc(N)c12 (stereo not shown)
remaining signal (RPS6KA4; cell-free assay; 10 µM): 70%

C[C@H]1CCN(c2nccc(-c3cnn4ncccc34)n2)C1
remaining binding (RPS6KA4 N-terminal kinase domain; binding; competition with immobilised ligand; 1 µM): 93%

Cn1cncc1C1=CN(c2ncnc3[nH]cnc23)CCS1
inhibition (RPS6KA4; enzyme activity; inhibitor; radiometric; 50 nM): 13.3%

CCCCNc1ncc2c(-c3ccc(F)cc3)nn(C[C@H]3CC[C@H](N)CC3)c2n1
inhibition (RPS6KA4 N-terminal kinase domain; target engagement in cells; inhibitor; chemoproteomics; 20 mM): 22%

CO[C@H]1CC[C@H](CNc2ccc(S(=O)(=O)NC(=O)c3ccc(N4CCN(CC5=C(c6ccc(Cl)cc6)CC(C)(C)CC5)CC4)cc3Oc3cnc4[nH]ccc4c3)cc2[N+](=O)[O-])CC1
remaining binding (RPS6KA4 N-terminal kinase domain; cell-free assay; competition with immobilised ligand; 1 µM): 95%

Cc1ccc(C(=O)NCc2ccsc2)cc1C#Cc1cn(C(C)C)c2ncnc(N)c12
activity vs control (RPS6KA4; enzyme activity; inhibitor; 1 µM): 107%

Nc1ncnc2occ(-c3ccc(NC(=O)Nc4cc(C(F)(F)F)ccc4F)cc3)c12
remaining signal (RPS6KA4 C-terminal kinase domain; cell-free assay; inhibitor; 20 µM): 68%

COc1cccc2c(NCc3ccccc3)nc(-n3c(N)nc4ccccc43)nc12
inhibition (RPS6KA4 N-terminal kinase domain; target engagement in cells; inhibitor; chemoproteomics; 20 mM): 7.3%

O=C(Nc1cccnn1)N1CC(C/C=C/c2cncc(Oc3ccc(C(F)(F)F)cn3)n2)C1
remaining binding (RPS6KA4 C-terminal kinase domain; cell-free assay; competition with immobilised ligand; 1 µM): 92%
